The source of these data is PubChem BioAssay AID624313 (The Scripps Research Institute Molecular Screening Center, 2012).

This experiment has as its system HEK293 CYP11A1 promoter CAT reporter, ELISA absorbance. Description: CYP11A1 reporter increase in DAX-1/SF-1 cells – cell-based, absorbance, CAT reporter, HEK293, counter-screen for DAX1 inhibitor project, late-stage follow-up (AID 624313). Conditions: at 100 µM (top of the series). In a few lines: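 Material – HEK293 cells carrying DAX-1, SF-1 and CYP11A1-promoter CAT reporter plasmids · Compound – three doses, 1:2 steps from 100 µM · Detection – colorimetric enzyme immunoassay of CAT protein, absorbance · Evaluation – CAT signal relative to DMSO-treated wells · Controls – pSG5 empty-vector positive control, DMSO reference · Replicates – each dose tested in triplicate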

Activity calls are given as the source filed them.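 The calls were made as follows: active = reporter absorbance over solvent-only wells above 1.25 at every tested dose; inactive = the rest.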

Consider `Cn1c(=O)n(C)c2cc(C(=O)Nc3ccc4c(c3)OCO4)ccc21`, for which the relative activity ratio was 0.52 (inactive).

Take `Cn1c(=O)n(C)c2cc(C(=O)Nc3ccc4c(c3)OCCO4)ccc21`: the relative activity ratio is 0.27 (inactive).
